Results from ChEMBL document CHEMBL4130442, “Design, synthesis and structure-activity relationship studies of a focused library of pyrimidine moiety with anti-proliferative and anti-metastasis activities in triple negative breast cancer” (Eur J Med Chem, 2017).
The source made the active and inactive calls. The calls are words filed in the database; no cut-off is given here.

Columns and labels:
[1] = target: T1, Platelet-derived growth factor receptor beta (Homo sapiens, UniProt P09619); assay: Inhibition of PDGFRbeta in human MDA-MB-231 cells assessed as ULK Ser317 phosphorylation level at 2.5 uM incubated for 24 hrs in presence of control siRNA by Western blot relative to untreated control; format: cell-based
How it was run: (§1)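 Cells were transfected with control or PDGFR-β siRNA, then treated with 2.5 μM compound for 24 h. PDGFR-β-AKT-ULK1 pathway phospho-proteins were assessed by western blot: lysis in Hepes pH 7.4 / Triton buffer, 10-15% SDS-PAGE, PVDF, ECL detection, β-actin as loading control.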

[2] = test system: MDA-MB-231; assay: Induction of autophagy in human MDA-MB-231 cells assessed as change in Beclin-1 protein level at 2.5 uM incubated for 24 hrs in presence of PDGFRbeta siRNA by Western blot method relative to untreated control; format: functional
How it was run: (§2)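 MDA-MB-231 cells were exposed for 24 h. Adherent and floating cells were pooled and lysed for 1 h at 4 °C in 50 mM Hepes pH 7.4 with 1% Triton X-100, orthovanadate, NaF, EDTA, PMSF, aprotinin and leupeptin. After 12,000 rpm clearing, equal protein was run on 10-15% SDS-PAGE and blotted to PVDF. Detection used HRP-ECL, with β-actin as loading control and densitometric quantification.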

[3] = target: T1, Platelet-derived growth factor receptor beta; assay: Inhibition of PDGFRbeta in human MDA-MB-231 cells assessed as Akt Thr305 phosphorylation level at 2.5 uM incubated for 24 hrs in absence of PDGFRbeta siRNA by Western blot relative to untreated control; format: cell-based; how it was run: as §1
[4] = test system: MDA-MB-231; assay: Antiproliferative activity against human MDA-MB-231 cells incubated for 24 hrs by MTT assay; format: functional, cell-based; settings: MDA-MB-231, 24 h
How it was run: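 MDA-MB-231 cells grown in DMEM with 10% FBS under 5% CO2 were seeded at 5×10^4 cells/ml. After 24 h, a concentration series was added for 24, 48 or 72 h and viability was read by MTT. IC50 is mean ± SD of triplicates.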

[5] = test system: MDA-MB-231; assay: Induction of apoptosis in human MDA-MB-231 cells assessed as change in cleaved caspase-3 protein level at 10 uM incubated for 24 hrs by Western blot method relative to untreated control; format: functional; how it was run: as §2
[6] = test system: MDA-MB-231; assay: Effect on total MEK1/2 protein level in human MDA-MB-231 cells at 2.5 uM incubated for 24 hrs in presence of PDGFRbeta siRNA by Western blot relative to untreated control; format: cell-based; settings: mda-mb-231, 24 h
[7] = test system: MDA-MB-231; assay: Induction of autophagy in human MDA-MB-231 cells assessed as change in p62 protein level at 2.5 uM incubated for 24 hrs by Western blot method relative to untreated control; format: functional; how it was run: as §2
[8] = test system: MDA-MB-231; assay: Induction of autophagy in human MDA-MB-231 cells assessed as change in LC3-2 protein level at 2.5 uM incubated for 24 hrs by Western blot method relative to untreated control; format: functional
How it was run: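 MDA-MB-231 cells (ATCC; DMEM, 10% FBS, 5% CO2) were treated 24 h over a concentration series. Adherent and floating cells were pooled and lysed 1 h at 4 °C (50 mM Hepes pH 7.4, 1% Triton X-100, phosphatase/protease inhibitors). Equal protein was run on 10-15% SDS-PAGE, transferred to PVDF, probed for Beclin-1, p62 and LC3 with HRP/ECL detection, and normalised to β-actin.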

[9] = target: Mitogen-activated protein kinase; ERK1/ERK2 (Homo sapiens) (UniProt P27361+P28482); assay: Inhibition of ERK1/2 in human MDA-MB-231 cells assessed as ERK1/2 Thr202/Tyr204 phosphorylation level at 5 uM incubated for 24 hrs in presence of PDGFRbeta siRNA by Western blot relative to untreated control; format: cell-based
[10] = test system: MDA-MB-231; assay: Induction of apoptosis in human MDA-MB-231 cells at 2.5 to 10 uM incubated for 24 hrs by Annexin V/propidium iodide staining based flow cytometry; format: functional, cell-based
[11] = test system: MDA-MB-231; assay: Induction of apoptosis in human MDA-MB-231 cells assessed as change in cleaved caspase-3 protein level at 5 uM incubated for 24 hrs by Western blot method relative to untreated control; format: functional; how it was run: as §2
[12] = target: T1, Platelet-derived growth factor receptor beta; assay: Inhibition of PDGFRbeta in human MDA-MB-231 cells assessed as C-Raf Ser338 phosphorylation level at 5 uM incubated for 24 hrs in presence of PDGFRbeta siRNA by Western blot relative to untreated control; format: cell-based
[13] = test system: MDA-MB-231; assay: Induction of autophagy in human MDA-MB-231 cells assessed as change in LC3-2 protein level at 2.5 uM incubated for 24 hrs in presence of PDGFRbeta siRNA by Western blot method relative to untreated control; format: functional
How it was run: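 Before treatment, MDA-MB-231 cells were transfected with control or PDGFR-β siRNA, then exposed to 2.5 μM compound for 24 h. Lysates of pooled adherent and floating cells were immunoblotted (10-15% SDS-PAGE, PVDF, ECL) for PDGFR-β-AKT-ULK1 autophagy signalling markers, with β-actin as loading control.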

[14] = test system: MDA-MB-231; assay: Effect on total MEK1/2 protein level in human MDA-MB-231 cells at 5 uM incubated for 24 hrs in presence of PDGFRbeta siRNA by Western blot relative to untreated control; format: cell-based; settings: mda-mb-231, 24 h
[15] = test system: MCF7; assay: Antiproliferative activity against human MCF7 cells incubated for 24 hrs by MTT assay; format: functional, cell-based; settings: MCF7, 24 h
[16] = test system: MDA-MB-231; assay: Effect on total ULK1 protein level in human MDA-MB-231 cells at 2.5 uM incubated for 24 hrs by Western blot relative to untreated control; format: ADME, cell-based; settings: mda-mb-231, 24 h; how it was run: as §2
[17] = target: T1, Platelet-derived growth factor receptor beta; assay: Inhibition of PDGFRbeta in human MDA-MB-231 cells assessed as Akt Thr305 phosphorylation level at 5 uM incubated for 24 hrs by Western blot relative to untreated control; format: cell-based
How it was run: (§3)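 Cells were treated 24 h at several concentrations. Pooled adherent and floating cells were lysed in Hepes 50 mM pH 7.4 / 1% Triton X-100 buffer with vanadate, NaF, EDTA, PMSF, aprotinin and leupeptin. Equal protein was run on 10-15% SDS-PAGE and blotted to PVDF. PDGFR-β-AKT-ULK1 pathway phospho-proteins were probed and detected by ECL, with β-actin as loading control.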

[18] = test system: MDA-MB-231; assay: Effect on total Akt protein level in human MDA-MB-231 cells at 2.5 uM incubated for 24 hrs in presence of control siRNA by Western blot relative to untreated control; format: ADME, cell-based; settings: mda-mb-231, 24 h; how it was run: as §2
[19] = target: T1, Platelet-derived growth factor receptor beta; assay: Inhibition of PDGFRbeta in human MDA-MB-231 cells assessed as ULK Ser555 phosphorylation level at 2.5 uM incubated for 24 hrs by Western blot relative to untreated control; format: cell-based; how it was run: as §3
[20] = target: T1, Platelet-derived growth factor receptor beta; assay: Inhibition of PDGFRbeta in human MDA-MB-231 cells assessed as ULK Ser317 phosphorylation level at 5 uM incubated for 24 hrs by Western blot relative to untreated control; format: cell-based; how it was run: as §3
[21] = target: T1, Platelet-derived growth factor receptor beta; assay: Inhibition of PDGFRbeta in human MDA-MB-231 cells assessed as mTOR Ser2448 phosphorylation level at 10 uM incubated for 24 hrs by Western blot relative to untreated control; format: cell-based; how it was run: as §3
[22] = test system: MDA-MB-231; assay: Effect on total Akt protein level in human MDA-MB-231 cells at 2.5 uM incubated for 24 hrs in absence of PDGFRbeta siRNA by Western blot relative to untreated control; format: ADME, cell-based; settings: mda-mb-231, 24 h; how it was run: as §2

T1 sequence (P09619 whole entry): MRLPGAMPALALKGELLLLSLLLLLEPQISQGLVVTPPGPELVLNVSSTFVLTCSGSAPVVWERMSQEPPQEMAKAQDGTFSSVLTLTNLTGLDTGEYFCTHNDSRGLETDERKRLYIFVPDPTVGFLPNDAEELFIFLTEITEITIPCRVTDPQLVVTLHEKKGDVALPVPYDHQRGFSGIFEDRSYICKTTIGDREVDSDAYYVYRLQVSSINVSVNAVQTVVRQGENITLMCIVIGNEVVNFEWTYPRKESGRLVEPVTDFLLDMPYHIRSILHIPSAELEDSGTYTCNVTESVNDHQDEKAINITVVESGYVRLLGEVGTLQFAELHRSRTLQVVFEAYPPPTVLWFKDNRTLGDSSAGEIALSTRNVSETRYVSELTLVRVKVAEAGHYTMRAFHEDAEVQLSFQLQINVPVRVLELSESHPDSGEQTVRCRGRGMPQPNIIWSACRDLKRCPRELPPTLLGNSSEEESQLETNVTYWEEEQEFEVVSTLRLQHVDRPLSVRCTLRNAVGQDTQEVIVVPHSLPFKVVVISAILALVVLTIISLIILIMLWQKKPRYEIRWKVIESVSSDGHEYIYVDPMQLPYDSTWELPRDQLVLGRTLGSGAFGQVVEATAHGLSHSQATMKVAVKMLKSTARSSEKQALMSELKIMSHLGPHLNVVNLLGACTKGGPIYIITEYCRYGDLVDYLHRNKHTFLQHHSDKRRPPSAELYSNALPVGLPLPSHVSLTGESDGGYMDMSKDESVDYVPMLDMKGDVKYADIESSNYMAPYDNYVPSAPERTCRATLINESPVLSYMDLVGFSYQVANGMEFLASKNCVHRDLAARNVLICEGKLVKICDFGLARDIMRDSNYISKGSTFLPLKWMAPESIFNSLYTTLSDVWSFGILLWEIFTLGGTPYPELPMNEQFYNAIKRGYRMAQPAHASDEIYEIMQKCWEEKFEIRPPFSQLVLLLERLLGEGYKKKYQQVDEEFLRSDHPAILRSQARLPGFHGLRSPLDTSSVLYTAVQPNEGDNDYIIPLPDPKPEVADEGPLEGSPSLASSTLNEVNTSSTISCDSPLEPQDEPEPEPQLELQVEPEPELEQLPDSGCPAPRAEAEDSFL
Sequence of Mitogen-activated protein kinase; ERK1/ERK2 (Homo sapiens) (P27361 whole entry, looked up): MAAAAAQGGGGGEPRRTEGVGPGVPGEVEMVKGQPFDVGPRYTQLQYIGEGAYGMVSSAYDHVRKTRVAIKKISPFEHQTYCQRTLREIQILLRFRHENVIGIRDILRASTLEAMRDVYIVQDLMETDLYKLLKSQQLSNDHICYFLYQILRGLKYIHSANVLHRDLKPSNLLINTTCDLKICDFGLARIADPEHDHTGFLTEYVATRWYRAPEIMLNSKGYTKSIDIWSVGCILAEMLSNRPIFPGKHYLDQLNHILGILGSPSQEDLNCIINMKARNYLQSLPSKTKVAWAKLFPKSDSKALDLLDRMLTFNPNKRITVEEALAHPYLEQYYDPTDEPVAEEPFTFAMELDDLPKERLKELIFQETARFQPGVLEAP
Sequence of Mitogen-activated protein kinase; ERK1/ERK2 (Homo sapiens) (P28482 whole entry, looked up): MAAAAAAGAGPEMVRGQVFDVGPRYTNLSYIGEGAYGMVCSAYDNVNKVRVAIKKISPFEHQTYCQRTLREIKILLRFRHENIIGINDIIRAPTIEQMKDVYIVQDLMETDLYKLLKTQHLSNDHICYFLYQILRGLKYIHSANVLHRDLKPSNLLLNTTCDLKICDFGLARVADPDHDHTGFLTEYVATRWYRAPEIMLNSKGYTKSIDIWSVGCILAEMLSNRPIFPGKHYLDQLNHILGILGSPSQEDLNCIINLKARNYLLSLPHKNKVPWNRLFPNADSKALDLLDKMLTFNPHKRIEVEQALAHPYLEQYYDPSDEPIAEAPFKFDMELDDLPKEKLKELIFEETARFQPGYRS

Question: Which results are given for `COc1cccc(Nc2cc(N3CCN(C(=O)Nc4ccc(C(F)(F)F)cc4)CC3)ncn2)c1`?
Answer: fold change (FC) [1]: 3.21; fold change (FC) [2]: 4.18; fold change (FC) [3]: 0.05; IC50 [4]: 0.73 to 0.75 µM; fold change (FC) [5]: 0.32; fold change (FC) [6]: 1.05; fold change (FC) [7]: 0.78; fold change (FC) [8]: 2.5; fold change (FC) [9]: 1.86; Activity [10]: Active; fold change (FC) [11]: 0.88; fold change (FC) [12]: 0.78; fold change (FC) [13]: 3.01; fold change (FC) [14]: 1.08; IC50 [15]: 2.16 µM; fold change (FC) [16]: 0.89; fold change (FC) [17]: 0.75; fold change (FC) [18]: 0.86; fold change (FC) [19]: 4.5; fold change (FC) [20]: 2.1; fold change (FC) [21]: 0.16; fold change (FC) [22]: 0.62
